From ChEMBL document CHEMBL4837207, “Discovery of pyrrolo[2,3-d]pyrimidine derivatives as potent Axl inhibitors: Design, synthesis and biological evaluation” (Eur J Med Chem, 2021)
pIC50: −log10 of the molar value.

How the values were obtained:
[1] = target: T1, Tyrosine-protein kinase receptor UFO (Homo sapiens, UniProt P30530); test: Inhibition of AXL (unknown origin) by ELISA
T1 sequence (P30530 whole entry): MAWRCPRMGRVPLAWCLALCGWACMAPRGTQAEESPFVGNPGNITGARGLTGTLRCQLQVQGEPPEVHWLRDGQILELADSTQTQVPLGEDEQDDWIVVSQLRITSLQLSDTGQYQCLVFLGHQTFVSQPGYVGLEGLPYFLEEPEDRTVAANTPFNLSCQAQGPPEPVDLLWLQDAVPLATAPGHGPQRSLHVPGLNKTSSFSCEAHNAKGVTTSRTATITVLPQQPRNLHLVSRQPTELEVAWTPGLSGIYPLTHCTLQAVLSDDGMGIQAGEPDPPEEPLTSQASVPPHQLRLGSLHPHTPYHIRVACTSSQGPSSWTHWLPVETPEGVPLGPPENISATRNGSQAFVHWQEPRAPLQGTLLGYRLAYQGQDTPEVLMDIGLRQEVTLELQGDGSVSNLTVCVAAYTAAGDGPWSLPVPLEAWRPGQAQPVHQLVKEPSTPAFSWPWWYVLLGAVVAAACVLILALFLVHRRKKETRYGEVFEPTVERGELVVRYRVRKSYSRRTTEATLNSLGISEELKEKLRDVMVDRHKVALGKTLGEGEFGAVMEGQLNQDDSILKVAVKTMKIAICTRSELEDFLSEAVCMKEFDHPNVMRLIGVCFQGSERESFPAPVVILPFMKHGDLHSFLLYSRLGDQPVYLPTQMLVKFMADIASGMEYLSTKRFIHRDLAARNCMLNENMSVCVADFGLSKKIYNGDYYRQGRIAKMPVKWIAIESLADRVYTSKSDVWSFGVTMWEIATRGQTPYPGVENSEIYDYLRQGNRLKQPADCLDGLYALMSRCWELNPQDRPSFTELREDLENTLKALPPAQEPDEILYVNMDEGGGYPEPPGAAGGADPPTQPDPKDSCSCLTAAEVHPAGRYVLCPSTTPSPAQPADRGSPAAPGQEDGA

[2] = system: MKN-45; test: Antiproliferative activity against human MKN-45 cells incubated for 72 hrs; format: functional, cell-based; settings: MKN-45, 72 h
In short: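 MKN-45 cells (MET-amplified gastric carcinoma) grown in the supplier-recommended medium and serum, seeded at low density and treated the next day across a concentration range for 72 h. Proliferation read by SRB or CCK-8. IC50 obtained from a four-parameter concentration-response fit; mean ± SD of two independent assays.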

[3] = target: Hepatocyte growth factor receptor (Homo sapiens, UniProt P08581); test: Inhibition of c-MET (unknown origin) by ELISA
Sequence of Hepatocyte growth factor receptor (P08581 whole entry): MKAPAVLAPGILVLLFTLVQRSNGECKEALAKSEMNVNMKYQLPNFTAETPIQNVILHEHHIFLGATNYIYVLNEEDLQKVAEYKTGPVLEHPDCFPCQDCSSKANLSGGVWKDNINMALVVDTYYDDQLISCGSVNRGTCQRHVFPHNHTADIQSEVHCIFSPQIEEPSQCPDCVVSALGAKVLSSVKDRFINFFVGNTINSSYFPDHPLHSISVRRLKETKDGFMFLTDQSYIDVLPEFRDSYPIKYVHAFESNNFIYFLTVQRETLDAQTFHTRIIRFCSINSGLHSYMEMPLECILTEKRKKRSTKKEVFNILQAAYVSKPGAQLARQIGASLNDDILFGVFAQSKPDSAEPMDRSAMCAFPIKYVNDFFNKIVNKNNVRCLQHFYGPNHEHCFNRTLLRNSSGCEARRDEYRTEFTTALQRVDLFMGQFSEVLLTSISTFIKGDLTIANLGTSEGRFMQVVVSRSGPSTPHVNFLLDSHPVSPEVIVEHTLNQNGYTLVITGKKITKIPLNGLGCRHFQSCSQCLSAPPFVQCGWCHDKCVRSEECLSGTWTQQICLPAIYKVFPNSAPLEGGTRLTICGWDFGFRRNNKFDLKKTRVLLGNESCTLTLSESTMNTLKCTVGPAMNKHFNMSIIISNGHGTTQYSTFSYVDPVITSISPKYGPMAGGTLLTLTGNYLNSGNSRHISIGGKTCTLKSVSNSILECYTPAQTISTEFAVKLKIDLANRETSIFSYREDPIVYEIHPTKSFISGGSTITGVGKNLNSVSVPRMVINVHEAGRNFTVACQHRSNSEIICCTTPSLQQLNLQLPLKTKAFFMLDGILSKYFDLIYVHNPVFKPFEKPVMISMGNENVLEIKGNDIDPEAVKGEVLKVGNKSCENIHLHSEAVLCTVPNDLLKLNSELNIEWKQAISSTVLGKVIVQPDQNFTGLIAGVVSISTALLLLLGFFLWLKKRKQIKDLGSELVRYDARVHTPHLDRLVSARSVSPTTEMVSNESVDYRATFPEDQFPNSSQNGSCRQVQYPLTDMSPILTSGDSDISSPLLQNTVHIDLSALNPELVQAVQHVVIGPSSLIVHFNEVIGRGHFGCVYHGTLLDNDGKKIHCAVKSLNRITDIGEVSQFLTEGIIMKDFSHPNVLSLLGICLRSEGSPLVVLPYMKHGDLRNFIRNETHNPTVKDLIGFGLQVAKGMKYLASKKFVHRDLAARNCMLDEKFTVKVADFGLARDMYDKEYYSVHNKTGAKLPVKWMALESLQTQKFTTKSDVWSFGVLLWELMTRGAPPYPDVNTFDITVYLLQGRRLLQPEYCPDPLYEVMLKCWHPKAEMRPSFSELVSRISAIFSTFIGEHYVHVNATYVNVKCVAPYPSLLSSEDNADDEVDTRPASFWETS

[4] = system: BaF3; test: Antiproliferative activity against mouse BaF3 stably expressing human TEL-AXL incubated for 72 hrs; format: functional, cell-based; settings: BaF3, 72 h
[5] = AUC (0 to infinity) in Sprague-Dawley rat at 3 mg/kg, po via gavage measured up to 24 hrs by LC-MS analysis; format: ADME, organism-based; parameters: route oral, dose 3 mg/kg, time <=24; settings: in vivo
In short: (§1)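 Male Sprague-Dawley rats (n = 3) dosed once by oral gavage at 3 mg/kg as a solution in 5% DMSO/95% (0.5% CMC-Na). Blood sampled at 0.25, 0.5, 1, 2, 4, 6, 8 and 24 h, kept on wet ice, serum separated by centrifugation and stored at -20 °C. Serum levels measured by LC-MS/MS; parameters reported as means.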

[6] = Cmax in Sprague-Dawley rat at 3 mg/kg, po via gavage measured up to 24 hrs by LC-MS analysis; format: ADME, organism-based; parameters: route oral, dose 3 mg/kg, time <=24; settings: in vivo; in short: as §1
[7] = Half life in Sprague-Dawley rat at 3 mg/kg, po via gavage measured up to 24 hrs by LC-MS analysis; format: ADME, organism-based; settings: in vivo; in short: as §1
[8] = Tmax in Sprague-Dawley rat at 3 mg/kg, po via gavage measured up to 24 hrs by LC-MS analysis; format: ADME, organism-based; settings: in vivo; in short: as §1

pIC50 [1]	pIC50 [2]	pIC50 [3]	pIC50 [4]	AUC(0-inf) [5]	Cmax [6]	half-life [7]	Tmax [8]	SMILES
9.40	6.08	7.48	> 9.00					Cn1cc(-c2ccc(NC(=O)c3cn(CC4CCOCC4)cc(-c4ccc(C(F)(F)F)cc4)c3=O)cc2)c2c(N)ncnc21
9.30	< 6.00	7.74	< 7.00					CN(C)C(=O)Cn1cc(C(=O)Nc2ccc(-c3cn(C)c4ncnc(N)c34)cc2)c(=O)c(-c2ccc(F)cc2)c1
8.30		7.61						Cn1cc(C(=O)Nc2ccc(-c3cn(C)c4ncnc(N)c34)cc2)c(=O)c(-c2ccc(F)cc2)c1
8.57		7.77						Nc1ncnc2c1c(-c1ccc(NC(=O)c3cn(CC4CCOCC4)cc(-c4ccc(F)cc4)c3=O)cc1)cn2CCN1CCOCC1
9.10	7.03	8.62	> 9.00					Cn1cc(-c2ccc(NC(=O)c3cn(CC4CCOCC4)cc(-c4ccc(F)cc4)c3=O)cc2F)c2c(N)ncnc21
8.40		7.47						Cc1cc(-c2cn(C)c3ncnc(N)c23)ccc1NC(=O)c1cn(CC2CCOCC2)cc(-c2ccc(F)cc2)c1=O
< 8.00		7.78						COCCCn1cc(C(=O)Nc2ccc(-c3cn(C)c4ncnc(N)c34)cc2)c(=O)c(-c2ccc(F)cc2)c1
9.40	7.53	8.77	> 9.00	385 ng·h/mL	330 ng/mL	1.37 h	0.83 h	Nc1ncnc2[nH]cc(-c3cc(F)c(NC(=O)c4cn(CC5CCOCC5)cc(-c5ccc(F)cc5)c4=O)cc3F)c12
10.00	6.61	8.15	> 9.00					Cn1cc(-c2ccc(NC(=O)c3cn(CC4CCOCC4)cc(-c4ccc(F)cc4)c3=O)cc2)c2c(N)ncnc21
	7.82							C[C@@H](Oc1cc(-c2cnn(C3CCNCC3)c2)cnc1N)c1c(Cl)ccc(F)c1Cl [CRIZOTINIB]
9.70	6.46	7.91	> 9.00					Cn1cc(-c2ccc(NC(=O)c3cn(CC4CCOCC4)cc(-c4ccc(Cl)cc4)c3=O)cc2)c2c(N)ncnc21
9.40	7.07	7.74	> 9.00					CC(C)n1cc(C(=O)Nc2ccc(-c3cn(C)c4ncnc(N)c34)cc2)c(=O)c(-c2ccc(F)cc2)c1
8.64		8.32						Cn1cc(-c2ccc(NC(=O)c3cn(CC4CCCCC4)cc(-c4ccc(F)cc4)c3=O)cc2)c2c(N)ncnc21
9.00	6.50	7.69	> 9.00					Cn1cc(-c2ccc(NC(=O)c3cn(CC4CCOCC4)cc(-c4ccccc4)c3=O)cc2)c2c(N)ncnc21
8.52		7.02						Cn1cc(-c2ccc(NC(=O)c3cn(CC4CCOCC4)cc(-c4cccc(F)c4)c3=O)cc2)c2c(N)ncnc21
8.74		8.29						CCCn1cc(-c2ccc(NC(=O)c3cn(CC4CCOCC4)cc(-c4ccc(F)cc4)c3=O)cc2)c2c(N)ncnc21
8.96		7.88						Cn1cc(-c2ccc(NC(=O)c3cn(C4CCOCC4)cc(-c4ccc(F)cc4)c3=O)cc2)c2c(N)ncnc21
9.70	6.68	8.14	> 9.00					Cn1cc(-c2ccc(NC(=O)c3cn(CC4CCOCC4)cc(-c4ccc(F)cc4)c3=O)c(F)c2)c2c(N)ncnc21
8.55		6.67						CN(C)CCn1cc(-c2ccc(NC(=O)c3cn(CC4CCOCC4)cc(-c4ccc(F)cc4)c3=O)cc2)c2c(N)ncnc21
9.70	7.11	8.36	> 9.00					Nc1ncnc2[nH]cc(-c3ccc(NC(=O)c4cn(CC5CCOCC5)cc(-c5ccc(F)cc5)c4=O)cc3)c12
9.10	6.30	7.70	> 9.00					Cn1cc(-c2ccc(NC(=O)c3cn(CC4CCOCC4)cc(-c4ccc(F)cc4F)c3=O)cc2)c2c(N)ncnc21
8.29		6.80						Cc1nc(N)c2c(-c3ccc(NC(=O)c4cn(CC5CCOCC5)cc(-c5ccc(F)cc5)c4=O)cc3)cn(C)c2n1
8.43		7.39						Cn1cc(-c2ccc(NC(=O)c3cn(CC4CCOCC4)cc(-c4ccc(F)cc4)c3=O)c(Cl)c2)c2c(N)ncnc21
8.92		8.51						Cn1cc(-c2ccc(NC(=O)c3cn(CC4CCCO4)cc(-c4ccc(F)cc4)c3=O)cc2)c2c(N)ncnc21 (configuration not stated)
9.30	7.27	8.48	> 9.00					Cn1cc(-c2cc(F)c(NC(=O)c3cn(CC4CCOCC4)cc(-c4ccc(F)cc4)c3=O)cc2F)c2c(N)ncnc21
